Bioassay records: PubChem, several laboratories
Rows were chosen to be rich in hits. Some 7.2% of all compounds tested hit in one or more screens of this group.
M1 ag: M1 muscarinic receptor agonists, primary screen, CHO-M1 cells, Fluo-4 calcium, agonist mode. Muscarinic acetylcholine receptor M1. Fluo-4 calcium fluorescence; stronger effect = higher value. B-score at 10 µM. 64,000 tested, 3% active. AID 626, 2007;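 active = fluorescence rise, raw or as B-score row- and column-corrected plate score, outside the 99.7% band of its plate's samples, either direction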
D1 mod: D1 CRE-luciferase signal change, two-sided – cell-based, HEK293 D1, dopamine EC30, D1 allosteric modulator project, primary screen. D(1A) dopamine receptor (Homo sapiens), P21728. dopamine EC30 potentiation; actives deviate in either direction. B-score at 10 µM. 58,000 tested, 5.9% active. AID 641, 2007;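 active = luminescence count or its row- and column-corrected plate score outside the 99.7% band of the plate's sample wells, on either side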
HEK293 NFkB inh: inhibitors of PMA/ionomycin-induced NF-kB reporter, primary screen, antigen receptor NF-kB inhibitor project, cell-based, HEK-293 luciferase reporter, luminescence; AID 465, 2006; inhibition, % at 3 µM; 62,000 tested, 0.21% active; HEK-293 NF-kB luciferase reporter;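 active = inhibition above the mean of all tested compounds plus 3 SD, cut at about 40% in these data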
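Signal: luciferase luminescence; Material: HEK-293 cells with stable firefly luciferase reporter driven by four HIV NF-kB elements; Probe or stimulus: PMA with ionomycin; Replication: tested once; Times: 1 h compound pretreatment, then 16 h stimulation at 37 °C, 5% CO2; Benchmarks: DMSO and 10 µM reference inhibitor; Evaluation: per-plate % inhibition versus controls.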
M1 antagonist: antagonists of rat M1 muscarinic receptor; Muscarinic acetylcholine receptor M1 (Rattus norvegicus), P08482; CHO-M1 cells, Fluo-4 calcium, ACh EC80 antagonist mode; stronger effect = lower value; B-score at 10 µM; 64,000 tested, 3.4% active; AID 628, 2007;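 active = calcium fluorescence response, raw or row-and-column corrected B-score, differing from the plate sample mean either way at a set confidence level, mostly lower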
BAP1 block: inhibitors of BAP1 deubiquitinase, primary screen, biochemical, Ub-AMC fluorescence, kinetic; Ubiquitin carboxyl-terminal hydrolase BAP1 (Homo sapiens), Q92560; recombinant BAP1, Ub-AMC hydrolysis fluorescence kinetic; stronger effect = lower value; 72,000 tested, 0.48% active; calls only at 20 µM;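 active = activity remaining at or below 50% of control, provided the compound also passes the data quality filters; inactive = the rest, including low values that fail the filters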
Target sequence (Q92560 whole entry, looked up): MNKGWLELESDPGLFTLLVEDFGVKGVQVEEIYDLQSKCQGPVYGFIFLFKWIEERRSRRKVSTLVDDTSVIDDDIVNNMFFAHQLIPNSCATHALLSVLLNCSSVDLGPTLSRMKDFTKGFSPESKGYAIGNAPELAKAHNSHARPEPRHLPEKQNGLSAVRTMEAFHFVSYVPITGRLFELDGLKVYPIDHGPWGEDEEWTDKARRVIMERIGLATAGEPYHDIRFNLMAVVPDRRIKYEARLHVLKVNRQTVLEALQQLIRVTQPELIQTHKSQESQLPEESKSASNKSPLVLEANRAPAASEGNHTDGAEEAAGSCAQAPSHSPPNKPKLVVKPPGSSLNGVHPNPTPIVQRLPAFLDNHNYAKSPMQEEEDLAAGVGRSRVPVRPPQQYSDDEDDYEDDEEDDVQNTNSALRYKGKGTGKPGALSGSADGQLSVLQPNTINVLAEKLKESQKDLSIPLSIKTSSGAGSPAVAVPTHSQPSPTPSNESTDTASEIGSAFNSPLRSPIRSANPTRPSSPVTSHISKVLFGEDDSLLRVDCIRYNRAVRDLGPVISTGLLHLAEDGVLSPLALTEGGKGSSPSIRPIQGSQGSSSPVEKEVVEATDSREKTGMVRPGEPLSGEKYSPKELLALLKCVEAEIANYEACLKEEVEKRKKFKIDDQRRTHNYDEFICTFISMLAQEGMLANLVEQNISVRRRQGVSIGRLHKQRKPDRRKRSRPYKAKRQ
DAT uptake mod: changed hDAT dopamine uptake under cocaine IC80, either direction, primary screen, cocaine antagonist project, cell-based, LLC-PK1 hDAT, [14C]-dopamine uptake, MLSMR; Sodium-dependent dopamine transporter (Homo sapiens), Q01959; B-score at 10 µM; 110,000 tested, 1.3% active; LLC-PK1 hDAT cells, [14C]-dopamine uptake with cocaine IC80; actives deviate in either direction; AID 449768, 2010;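 active = Z score or B-score, a plate-position-corrected score, falls beyond the plate's 99.7% confidence bounds, in either direction; inactive = both scores lie inside the 99.7% bounds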
A number is an active result.

`COc1ccccc1OCCn1cc(C(=O)c2ccco2)c2ccccc21` gave M1 ag 4.6, D1 mod inactive, HEK293 NFkB inh inactive, M1 antagonist inactive and DAT uptake mod inactive.
COc1ccc(C(=O)c2coc3ccc(O)c(CN4CCOCC4)c23)cc1 was read as M1 ag inactive, D1 mod inactive, HEK293 NFkB inh inactive, M1 antagonist inactive, BAP1 block inactive and DAT uptake mod 3.5.
`COCCOC(=O)C1=C(C)NC2=C(C(=O)CCC2)C1c1ccc(N(C)C)cc1` (stereo not given) gave M1 ag inactive, D1 mod inactive, HEK293 NFkB inh inactive, M1 antagonist inactive, BAP1 block inactive and DAT uptake mod 3.1.
Screening COc1ccc(C2CC(c3cccs3)=Nc3ccccc3S2)c(OC)c1 (stereo not given) returned BAP1 block inactive.
For O=C(Nc1nnc(-c2ccco2)s1)C1CC1 the results were M1 ag inactive, D1 mod inactive, HEK293 NFkB inh inactive, M1 antagonist inactive, BAP1 block inactive and DAT uptake mod inactive.
O=C(c1ccc(CN2CCOCC2)cc1)N1CCC(Cc2ccccc2)CC1 was read as M1 ag inactive, D1 mod -3.29, HEK293 NFkB inh inactive, M1 antagonist inactive and DAT uptake mod inactive.
Screening C=CCn1c(SCc2ccc(F)cc2)nc2c1c(=O)[nH]c(=O)n2C returned M1 ag inactive, D1 mod inactive, HEK293 NFkB inh inactive, M1 antagonist inactive, BAP1 block inactive and DAT uptake mod inactive.
For COc1ccc(S(=O)(=O)CC(O)CN2CCCC2=O)cc1 (stereo not given) the results were DAT uptake mod inactive.
CC1(C)CC(=O)c2sc(N3CCCCC3)nc2C1 was read as D1 mod inactive, HEK293 NFkB inh inactive, BAP1 block inactive and DAT uptake mod inactive.
Screening CCOCCCn1c(=N)c(C(=O)Nc2cc(C)on2)cc2c(=O)n3ccccc3nc21 returned M1 ag 5.9, D1 mod inactive, HEK293 NFkB inh inactive and M1 antagonist inactive.
Screening CCn1c(=O)cc(SCC(=O)N2CCN(c3ccccc3F)CC2)c2ccccc21 returned DAT uptake mod inactive.
Screening COc1ccc(-c2nnc(SCC(=O)N3CCCC3)o2)cc1OC returned M1 ag inactive, D1 mod inactive, HEK293 NFkB inh inactive, M1 antagonist inactive, BAP1 block inactive and DAT uptake mod inactive.
Screening O=C(c1cccc(Br)c1)N1CCN(C(=O)c2cccc(Br)c2)CC1 returned DAT uptake mod 2.2.
O=C(Nc1nccs1)c1cc2c(s1)CCCCC2 was read as DAT uptake mod 4.3.
`COc1ccc(-c2nc3cc(NC(=O)c4ccc5c(c4)OCO5)ccc3o2)cc1` gave M1 ag inactive, D1 mod inactive, HEK293 NFkB inh inactive, M1 antagonist inactive and DAT uptake mod -9.
Screening CC1=C(C(=O)Nc2ccccc2)C(c2cccnc2)n2nc(-c3cccnc3)nc2N1 (stereo not given) returned M1 ag inactive, D1 mod inactive, HEK293 NFkB inh inactive, M1 antagonist inactive, BAP1 block inactive and DAT uptake mod inactive.
O=C(CSc1ccc2nnc(-c3cccnc3)n2n1)N1CCOCC1 was read as M1 ag inactive, D1 mod inactive, HEK293 NFkB inh inactive, M1 antagonist inactive, BAP1 block inactive and DAT uptake mod inactive.
c1ccc2c(c1)oc1c(NCc3ccc4c(c3)OCO4)ncnc12 was read as M1 ag 5.7, D1 mod inactive, HEK293 NFkB inh inactive, M1 antagonist inactive, BAP1 block inactive and DAT uptake mod inactive.
Screening COc1cc(C2C(C#N)=C(N)N(c3cccnc3)C3=C2C(=O)CCC3)ccc1O (stereo not given) returned DAT uptake mod inactive.
Fc1ccc(Br)cc1C1C=C(c2ccc(Br)cc2)Nc2ncnn21 (stereo not given) was read as DAT uptake mod inactive.
Screening CCOC(=O)N1CCC(NC(=O)c2cn(-c3ccc(OC)cc3)c(=O)c3ccccc23)CC1 returned M1 ag inactive, D1 mod inactive, HEK293 NFkB inh inactive, M1 antagonist inactive, BAP1 block inactive and DAT uptake mod 2.2.
`Cc1cccc(S(=O)(=O)c2c(N)n(Cc3ccco3)c3nc4ccccc4nc23)c1` gave M1 ag inactive, D1 mod inactive, HEK293 NFkB inh inactive, M1 antagonist inactive, BAP1 block inactive and DAT uptake mod inactive.
For COc1ccc(Br)cc1C1NC(=O)NC(C)=C1C(=O)N(C)C (stereo not given) the results were DAT uptake mod inactive.
CSc1nc(N2CCOCC2)c2c3c(sc2n1)CCC3 was read as M1 ag inactive, D1 mod 8.5, HEK293 NFkB inh inactive, M1 antagonist inactive and DAT uptake mod inactive.
`O=C(COc1ccc(S(=O)(=O)N2CCc3ccccc32)cc1Cl)NCc1ccccn1` gave M1 ag inactive, D1 mod inactive, HEK293 NFkB inh inactive, M1 antagonist inactive, BAP1 block inactive and DAT uptake mod 2.2.
`Cc1ccc(N2C(=O)c3ccccc3C2O)nc1` (stereo not given) gave M1 ag inactive, D1 mod -6.7, HEK293 NFkB inh inactive, M1 antagonist inactive and BAP1 block inactive.
Screening COc1ccc(-c2noc(CCCC(=O)O)n2)cc1 returned M1 ag inactive, D1 mod -5.5, HEK293 NFkB inh 52, M1 antagonist inactive, BAP1 block inactive and DAT uptake mod inactive.
`CCn1c2ccccc2c2cc(NC(=O)CSc3nnc(-c4ccccc4OC)n3N)ccc21` gave M1 ag inactive, D1 mod inactive, HEK293 NFkB inh inactive, M1 antagonist inactive, BAP1 block inactive and DAT uptake mod 2.8.
Cc1c(C(=O)Nc2ccncc2)sc2nc(-c3ccc(F)cc3)cn12 was read as M1 ag inactive, D1 mod -5.2, HEK293 NFkB inh inactive, M1 antagonist inactive, BAP1 block inactive and DAT uptake mod inactive.
For Cc1csc(SCCN2C(=O)c3ccccc3C2=O)n1 the results were M1 ag inactive, D1 mod inactive, HEK293 NFkB inh inactive, M1 antagonist inactive, BAP1 block inactive and DAT uptake mod inactive.
For CC(=O)n1cc([C@H]2C=C(C(=O)N3CCN(Cc4ccccc4)CC3)O[C@@H](OCCCCO)C2)c2ccccc21 the results were DAT uptake mod 2.9.
Screening CCn1nc(C(=O)OCC(=O)c2c[nH]c3ccccc23)c2ccccc2c1=O returned M1 ag 6.1, D1 mod -3.2, HEK293 NFkB inh inactive, M1 antagonist inactive, BAP1 block inactive and DAT uptake mod inactive.
Screening Cc1ccc2[nH]c3c(N4CCN(Cc5ccc6c(c5)OCO6)CC4)ncnc3c2c1 returned M1 ag inactive, M1 antagonist inactive and BAP1 block inactive.
`CN1CC=C2C(C#N)=C(N)C(C#N)(C#N)[C@H](c3cccs3)[C@H]2C1` gave DAT uptake mod inactive.
`COCCOC(=O)C1=C(C)NC2=C(C(=O)CCC2)C1c1ccc(Br)cc1` (stereo not given) gave BAP1 block inactive.
CN(C)S(=O)(=O)c1cccc2nsnc12 was read as M1 ag inactive, D1 mod inactive, HEK293 NFkB inh inactive, M1 antagonist inactive, BAP1 block inactive and DAT uptake mod -2.
